Each structure is given as a SMILES string. The source made the active and inactive calls.

The values below come from ChEMBL document CHEMBL4330119 (J Med Chem, 2019).

In data set [1] the target is Kappa-type opioid receptor (Mus musculus, UniProt P33534). The data set can be described thus: Displacement of [3H]-diprenorphine from mouse KOR expressed in CHO cell membranes by competitive radioligand binding assay. The essentials: (§1)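 30 μg CHO membrane protein incubated with radioligand and varying competitor in TME buffer (50 mM Tris, 3 mM MgCl2, 0.2 mM EGTA, pH 7.4). Bound ligand separated by filtration. […] IC50 from Hill plots, converted to Ki by Cheng–Prusoff.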

Data set [2] addresses Delta-type opioid receptor (Mus musculus, UniProt P32300). Kind of data set: Displacement of [3H]-diprenorphine from mouse DOR expressed in CHO cell membranes by competitive radioligand binding assay. In outline:
as §1

In data set [3] the test system is Mus musculus. Kind of data set: In vivo antagonist activity at MOR in Swiss Webster mouse assessed reduction in morphine-induced antinociceptive effect by measuring morphine MPE at 10 mg/kg, sc preincubated for 5 mins followed by morphine addition and measured after 20 min post morphine challenge by tail immersion test relative to control. The class given is functional. In outline: (§2)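 Male Swiss Webster mice, 5 per group. […] Baseline latency 2–4 s, 10 s cutoff. %MPE calculated per mouse. AD50 by least-squares linear regression, 95% CI by Bliss method.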

Data set [4] relates to Mus musculus. Kind of data set: In vivo antagonist activity at MOR in sc dosed Swiss Webster mouse assessed reduction in morphine-induced antinociceptive effect by measuring morphine MPE preincubated for 5 mins followed by morphine addition and measured after 20 min post morphine challenge by tail immersion test. It is filed as functional. The essentials:
as §2

Data set [5] concerns Mus musculus. Kind of data set: Induction of withdrawal symptoms in morphine-pelleted Swiss Webster mouse model assessed as dog shakes at 10 mg/kg, sc measured after 72 hrs […] for 20 mins. The class given is organism-based. The following applies: in vivo. In outline:
(§3)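 Withdrawal precipitated 72 h after implantation by sc compound, after 30 min habituation to an open Plexiglas chamber. Wet dog shakes, escape jumps and paw tremors counted over 20 min, five mice per group. Naloxone 1 mg/kg sc as reference.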

Data set [6] concerns Mus musculus. The data set can be described thus: Induction of withdrawal symptoms in morphine-pelleted Swiss Webster mouse model assessed as escape jumps at 10 mg/kg, sc measured after 72 hrs […] for 20 mins. It is filed as organism-based. To be noted: in vivo. The essentials:
as §3

The subject of data set [7] is Mus musculus. Kind of data set: Induction of withdrawal symptoms in morphine-pelleted Swiss Webster mouse model assessed as paw tremors […] at 10 mg/kg, sc measured after 72 hrs […] for 20 mins. The class given is organism-based. To be noted: in vivo. The essentials:
as §3

Data set [8] relates to Mus musculus. The data set can be described thus: Induction of withdrawal symptoms in morphine-pelleted Swiss Webster mouse model assessed as dog shakes at 50 to 100 mg/kg, sc measured after 72 hrs […] for 20 mins. The class given is organism-based. The following applies: in vivo. The essentials: as §3
For data set [9], the system named is Mus musculus. Kind of data set: Induction of withdrawal symptoms in morphine-pelleted Swiss Webster mouse model assessed as paw tremors […] at 50 to 100 mg/kg, sc measured after 72 hrs […] for 20 mins. It is filed as organism-based. The following applies: in vivo. In outline:
as §3

In data set [10] the test system is Mus musculus. The data set can be described thus: Induction of withdrawal symptoms in morphine-pelleted Swiss Webster mouse model assessed as escape jumps at 50 mg/kg, sc measured after 72 hrs […] for 20 mins. The class given is organism-based. The following applies: in vivo. The essentials:
as §3

Data set [11] has as its target Mu-type opioid receptor (Mus musculus) (UniProt P42866). The data set can be described thus: Antagonist activity at mouse MOR expressed in CHO cell membranes assessed as inhibition of DAMGO-stimulated [35S]GTPgammaS binding after 90 mins relative to DAMGO. The class given is functional.
The target of data set [12] is T1, Mu-type opioid receptor (Mus musculus, UniProt P42866). The data set can be described thus: Displacement of [3H]-naloxone from mouse MOR expressed in CHO cell membranes by competitive radioligand binding assay. The essentials:
as §1

For data set [13], the species on record is Mus musculus. Kind of data set: Selectivity ratio of Ki for mouse DOR expressed in CHO cell membranes to Ki for mouse MOR expressed in CHO cell membranes. The class given is cell-based. In outline: (§4)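 Ratio of Ki values from competition binding: 30 μg CHO membranes in TME pH 7.4, filtration. IC50 converted to Ki by Cheng–Prusoff.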
For data set [14], the species on record is Mus musculus. Kind of data set: Selectivity ratio of Ki for mouse KOR expressed in CHO cell membranes to Ki for mouse MOR expressed in CHO cell membranes. It is filed as cell-based. The essentials:
as §4

Data set [15] concerns the target T1, Mu-type opioid receptor. Kind of data set: Antagonist activity at mouse MOR expressed in CHO cell membranes assessed as inhibition of DAMGO-stimulated [35S]GTPgammaS binding after 90 mins. It is filed as functional.
Data set [16] concerns Mus musculus. The data set can be described thus: Antinociceptive activity in Swiss Webster mouse at 10 mg/kg, sc measured after 20 min post dose by tail immersion test. It is filed as functional, organism-based. In outline: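 Male Swiss Webster mice, 7–8 weeks, 5 per group. Compound given sc, tail immersed in 56 ± 0.1 °C water 20 min later. Only mice with baseline latency of 2–4 s were used. 10 s cutoff. %MPE = [(test – control)/(10 – control)] × 100.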

Data set [17] deals with Mus musculus. Kind of data set: Induction of withdrawal symptoms in morphine-pelleted Swiss Webster mouse model assessed as dog shakes at 1 mg/kg, sc measured after 72 hrs […] for 20 mins. It is filed as organism-based. The following applies: in vivo. In outline: as §3
For data set [18], the system named is Mus musculus. The data set can be described thus: Induction of withdrawal symptoms in morphine-pelleted Swiss Webster mouse model assessed as escape jumps at 1 mg/kg, sc measured after 72 hrs […] for 20 mins. To be noted: in vivo. The class given is organism-based. The essentials: as §3
Data set [19] concerns Mus musculus. The data set can be described thus: Induction of withdrawal symptoms in morphine-pelleted Swiss Webster mouse model assessed as dog shakes at 5 mg/kg, sc measured after 72 hrs […] for 20 mins. The following applies: in vivo. The class given is organism-based. In outline: as §3
For data set [20], the system named is Mus musculus. The data set can be described thus: Induction of withdrawal symptoms in morphine-pelleted Swiss Webster mouse model assessed as escape jumps at 5 mg/kg, sc measured after 72 hrs […] for 20 mins. It is filed as organism-based. To be noted: in vivo. In outline: as §3
Data set [21] has as its system Mus musculus. Kind of data set: Induction of withdrawal symptoms in morphine-pelleted Swiss Webster mouse model assessed as paw tremors […] at 5 mg/kg, sc measured after 72 hrs […] for 20 mins. The class given is organism-based. The following applies: in vivo. The essentials: as §3
The test system of data set [22] is Mus musculus. The data set can be described thus: Induction of withdrawal symptoms in morphine-pelleted Swiss Webster mouse model assessed as paw tremors […] at 1 mg/kg, sc measured after 72 hrs […] for 20 mins. To be noted: in vivo. It is filed as organism-based. In outline:
as §3

On to `O=C(N[C@@H]1CC[C@@]2(O)[C@H]3Cc4ccc(O)c5c4[C@@]2(CCN3CC2CC2)[C@H]1O5)c1ccncc1F`, for which the figures for the inhibition constant Ki in [1] and in [2] were 4.8 nM and 157 nM, respectively. Also, in data set [3], the inhibition in vivo at 10 mg/kg was determined as 6.2%. Also, in data set [4], the ED50 was 2.82 mg/kg. Moreover, the Activity entry in data set [5] is “Non-Toxic”; in data set [6], “Non-Toxic”; in data set [7], “Non-Toxic”; in data set [8], “Non-Toxic”; in [9], “Toxic”; in data set [10], “Non-Toxic”.
Turning to `CC(C)Cc1cnccc1C(=O)N[C@@H]1CC[C@@]2(O)[C@H]3Cc4ccc(O)c5c4[C@@]2(CCN3CC2CC2)[C@H]1O5`, the Ki in data set [1] is 75.6 nM; in data set [2], 149 nM. Also, the Emax in [11] was 27.3%. Besides, in data set [3], the inhibition entry was “inactive”.
Turning to `O=C(O)c1cnccc1C(=O)N[C@@H]1CC[C@@]2(O)[C@H]3Cc4ccc(O)c5c4[C@@]2(CCN3CC2CC2)[C@H]1O5`, the results for the inhibition constant Ki in data set [12], in data set [1] and in data set [2] were 0.76 nM, 2.43 nM and 55.6 nM, respectively. Moreover, the Ratio Ki in [13] was found to be 73.2; in data set [14] it was 3.2. In addition, the half-maximal effective concentration (EC50) in data set [15] came out at 1.83 nM. For the same compound, the Emax in data set [11] turned out to be 29.3%. The inhibition result in [3] was “inactive”.
Turning to `O=C(N[C@@H]1CC[C@@]2(O)[C@H]3Cc4ccc(O)c5c4[C@@]2(CCN3CC2CC2)[C@H]1O5)c1ccncc1C1CCCCCC1`, the values for the Ki in data set [1] and in data set [2] were 5.16 nM and 15 nM, respectively. Further, the Emax in data set [11] was found to be 48.3%. Moreover, the inhibition entry in [3] was “inactive”.
Consider `O=C(N[C@@H]1CC[C@@]2(O)[C@H]3Cc4ccc(O)c5c4[C@@]2(CCN3CC2CC2)[C@H]1O5)c1ccncc1C1CCCCC1`, for which the Ki in [1] was found to be 3.32 nM; in data set [2], 11.2 nM. In addition, the maximal response (Emax) in data set [11] is 51.6%. For the same compound, the inhibition entry in [3] is “inactive”.
For `O=C(N[C@@H]1CC[C@@]2(O)[C@H]3Cc4ccc(O)c5c4[C@@]2(CCN3CC2CC2)[C@H]1O5)c1ccncc1C(F)(F)F`, the inhibitory constant (Ki) in data set [12] came out at 0.43 nM; in [1], 12.5 nM; in data set [2], 61.8 nM. Further, the figures for the Ratio Ki in data set [13] and in [14] were 144 and 29.1, respectively. Also, the EC50 in data set [15] worked out at 1.38 nM. Moreover, the maximal response (Emax) in [11] turned out to be 31.9%. In addition, the inhibition result in data set [3] was “inactive”.
Turning to `O=C(N[C@@H]1CC[C@@]2(O)[C@H]3Cc4ccc(O)c5c4[C@@]2(CCN3CC2CC2)[C@H]1O5)c1ccncc1C1CCCC1`, the results for the Ki in [1] and in data set [2] were 8.16 nM and 34 nM, respectively. In addition, the inhibition entry in data set [3] is “inactive”.
For `N#Cc1cnccc1C(=O)N[C@@H]1CC[C@@]2(O)[C@H]3Cc4ccc(O)c5c4[C@@]2(CCN3CC2CC2)[C@H]1O5`, the Ki turned out to be 2.74 nM in data set [1] and 46.3 nM in data set [2]. In addition, the Emax in data set [11] was 26.1%. The outcome in data set [16] was inactive. In data set [3], this compound displayed an inhibition in vivo at 10 mg/kg of 7.8%. Further, the median effective dose (ED50) in data set [4] is 1.75 mg/kg. Further, the inhibition result in data set [4] is “Dose-dependent effect”. Also, the Activity result is “Non-Toxic” in [17]; “Non-Toxic” in data set [18]; “Toxic” in data set [19]; “Toxic” in data set [20]; “Toxic” in [21].
Turning to `COC(=O)c1cnccc1C(=O)N[C@@H]1CC[C@@]2(O)[C@H]3Cc4ccc(O)c5c4[C@@]2(CCN3CC2CC2)[C@H]1O5`, the Ki in data set [1] was 11.7 nM; in data set [2], 137 nM. In [11], the Emax was 29.2%. In [3], the inhibition result was “inactive”.
The corresponding values for `O=C(N[C@@H]1CC[C@@]2(O)[C@H]3Cc4ccc(O)c5c4[C@@]2(CCN3CC2CC2)[C@H]1O5)c1ccncc1-c1ccccc1` are 3.42 nM, 44.8 nM, 44.4% and “inactive”.
For `O=C(N[C@@H]1CC[C@@]2(O)[C@H]3Cc4ccc(O)c5c4[C@@]2(CCN3CC2CC2)[C@H]1O5)c1ccncc1[N+](=O)[O-]`, the Ki in data set [1] amounted to 4.46 nM; in [2], 95.6 nM. The maximal effect (Emax) in data set [11] came out at 39.1%. Besides, the inhibition result in [3] was “inactive”.
Turning to `C=CCN1CC[C@]23c4c5ccc(O)c4O[C@H]2C(=O)CC[C@@]3(O)[C@H]1C5` [NALOXONE], the Activity entry in data set [17], in data set [18] and in [22] was “Toxic” each time.
In the case of `CCc1cnccc1C(=O)N[C@@H]1CC[C@@]2(O)[C@H]3Cc4ccc(O)c5c4[C@@]2(CCN3CC2CC2)[C@H]1O5`, the Ki was determined as 9.18 nM in data set [1] and 42.9 nM in data set [2]. In addition, in [11], the Emax came to 41.6%. Besides, the inhibition result in [3] was “inactive”.
